Test results from ChEMBL document CHEMBL1926556, “Synthesis and biological activities of 2-[(heteroaryl)methyl]imidazolines” (Bioorg Med Chem, 2012).
Activity calls are given as the source filed them. The calls are words filed in the database; no cut-off is given here.

Tests used:
Rattus norvegicus [1] = assay: Toxicity in Sprague-Dawley rat assessed as resistance to handling at 10 to 2000 ug/kg, ip measured after 30 mins; assay type: organism-based; conditions: in vivo, 0.5 h
How it was run: (§1)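 Male Sprague–Dawley rats (250–270 g) were handled by the experimenter one day before testing. Compound was dissolved in sterile saline and given i.p. If no loss of righting reflex occurred after 5 min, the dose was repeated, up to 2000 µg/kg cumulative. Animals were watched for righting reflex, locomotion, motor coordination and behaviour. Righting reflex was scored at 30 min.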

Rattus norvegicus [2] = assay: Toxicity in Sprague-Dawley rat assessed as still state at 10 to 2000 ug/kg, ip measured after 30 mins; assay type: organism-based; conditions: in vivo, 0.5 h; how it was run: as §1
Rattus norvegicus [3] = assay: Anxiolytic activity in Sprague-Dawley rat assessed as loss of righting reflex at 10 ug/kg, ip measured after 30 mins; assay type: functional, organism-based; how it was run: as §1
Rattus norvegicus [4] = assay: Antihypertensive activity in Wistar rat assessed as inhibition of methoxamine-induced change in blood pressure at 0.1 mg/kg, iv administered 10 mins after 10 ug/kg/min methoxamine challenge; assay type: functional, organism-based; parameters: dose 0.1 mg/kg
How it was run: (§2)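 Male Wistar rats (200–290 g) anaesthetized with i.p. thiopental 70 mg/kg, maintained by thiopental infusion, 36–37 °C. Carotid catheter for BP/HR, jugular line for infusion. Methoxamine i.v. infusion 10 or 20 µg/kg/min began 10 min before 0.1 mg/kg i.v. bolus. Readout is ΔMAP or ΔHR from time 0. Five to seven rats per group; repeated-measures ANOVA.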

Rattus norvegicus [5] = assay: Toxicity in Sprague-Dawley rat assessed as calm behavior at 10 to 2000 ug/kg, ip measured after 30 mins; assay type: organism-based; conditions: in vivo, 0.5 h
Rattus norvegicus [6] = assay: Antihypertensive activity in Wistar rat assessed as inhibition of methoxamine-induced change in heart rate at 0.1 mg/kg, iv administered 10 mins after 10 ug/kg/min methoxamine challenge; assay type: functional, organism-based; parameters: dose 0.1 mg/kg; how it was run: as §2
Rattus norvegicus [7] = assay: Antihypertensive activity in Wistar rat assessed as inhibition of methoxamine-induced change in heart rate at 0.1 mg/kg, iv administered 10 mins after methoxamine challenge; assay type: functional; how it was run: as §2

Cl.Clc1cccc2cnn(CC3=NCCN3)c12
Activity (Rattus norvegicus [1]): Non-toxic
Activity (Rattus norvegicus [2]): Non-toxic
Activity (Rattus norvegicus [3]): inactive
Activity (Rattus norvegicus [4]): inactive
Activity (Rattus norvegicus [5]): Non-toxic
Activity (Rattus norvegicus [6]): inactive
Activity (Rattus norvegicus [7]): -131.8 bpm
